# Data: ChEMBL document CHEMBL5705885, “CYT387, a selective JAK1/JAK2 inhibitor: in vitro assessment of kinase selectivity and preclinical studies using cell lines and primary cells from polycythemia vera patients” (Leukemia, 2009)
# Experiments:
# [1] = target: Mitogen-activated protein kinase 10 (Homo sapiens) (UniProt P53779); conditions: dose 100.0 nM
# [2] = target: Platelet-derived growth factor receptor beta (Homo sapiens, UniProt P09619); test: Inhibition of PDGFRB (unknown origin)
# [3] = target: Dual specificity protein kinase CLK3 (Homo sapiens, UniProt P49761); test: Inhibition of CLK3 (unknown origin)
# [4] = target: Casein kinase I isoform gamma-1 (Homo sapiens, UniProt Q9HCP0); test: Inhibition of CSNK1G1 (unknown origin)
# [5] = target: Muscle, skeletal receptor tyrosine-protein kinase (Homo sapiens) (UniProt O15146); conditions: dose 100.0 nM
# [6] = target: Mitogen-activated protein kinase 1 (Homo sapiens, UniProt P28482); conditions: dose 100.0 nM
# BaF3 = test: Antiproliferative activity against mouse BaF3 cells harboring MPLW515L measured after 72 hrs by Alamar blue staining based analysis; assay type: functional, cell-based; conditions: BaF3, 72 h
# How it was run: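 Ba/F3 murine cells expressing JAK2V617F or MPLW515L. Compound stocks in DMSO were diluted into culture medium. After 72 h at 37 °C in 5% CO2, proliferation was quantified with the Alamar Blue assay.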
# [7] = target: Activin receptor type-1B (Homo sapiens) (UniProt P36896); conditions: dose 100.0 nM
# [8] = target: Mitogen-activated protein kinase kinase kinase kinase 2 (Homo sapiens) (UniProt Q12851); conditions: dose 100.0 nM
# [9] = target: AMP-activated protein kinase (AMPK) alpha-1/beta-1/gamma-1 (Homo sapiens) (UniProt P54619+Q9Y478+Q13131); conditions: dose 100.0 nM
# [10] = target: Homeodomain-interacting protein kinase 4 (Homo sapiens) (UniProt Q8NE63); conditions: dose 100.0 nM
# [11] = target: Tyrosine-protein kinase Yes (Homo sapiens, UniProt P07947); test: Inhibition of YES1 (unknown origin)
# Ephrin type-A receptor 2 = Ephrin type-A receptor 2 (Homo sapiens, UniProt P29317); test: Inhibition of EPHA2 (unknown origin)
# [12] = target: Serine/threonine-protein kinase Sgk1 (Homo sapiens) (UniProt O00141); conditions: dose 100.0 nM
# [13] = target: Insulin-like growth factor 1 receptor (Homo sapiens, UniProt P08069); test: Inhibition of IGF1R (unknown origin)
# [14] = target: Phosphorylase b kinase gamma catalytic chain, liver/testis isoform (Homo sapiens, UniProt P15735); test: Inhibition of PHKG2 (unknown origin)
# [15] = target: Proto-oncogene tyrosine-protein kinase Src (Homo sapiens, UniProt P12931); test: Inhibition of SRC (unknown origin)
# [16] = target: Vascular endothelial growth factor receptor 2 (Homo sapiens, UniProt P35968); conditions: dose 100.0 nM
# [17] = target: Serine/threonine-protein kinase PAK 4 (Homo sapiens, UniProt O96013); conditions: dose 100.0 nM
# [18] = target: Serine/threonine-protein kinase TBK1 (Homo sapiens) (UniProt Q9UHD2); conditions: dose 100.0 nM
# [19] = target: Calcium/calmodulin-dependent protein kinase type 1D (Homo sapiens, UniProt Q8IU85); test: Inhibition of CAMK1 delta (unknown origin)
# [20] = target: High affinity nerve growth factor receptor (Homo sapiens, UniProt P04629); test: Inhibition of NTRK1 (unknown origin)
# [21] = target: ALK tyrosine kinase receptor (Homo sapiens, UniProt Q9UM73); test: Inhibition of ALK (unknown origin)
# [22] = target: Signal transducer and activator of transcription 5A (Homo sapiens) (UniProt P42229); test: Inhibition of STAT5 phosphorylation in human HEL cells by Western blot analysis; assay type: cell-based; conditions: dose <= 1.0 µM
# How it was run: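 HEL cells were starved overnight in RPMI with 1% FCS, then exposed to compound for 2 h at 37 °C. Cells were lysed in RIPA buffer (50 mM HEPES pH 7.4, 150 mM NaCl, 1% Triton X-100, deoxycholate, 0.1% SDS) with protease and phosphatase inhibitors. Protein was quantified by Bradford assay and blots were developed by chemiluminescence. Membranes were stripped and reprobed for total STAT5.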
# [23] = target: Tyrosine-protein kinase JAK2 (Homo sapiens) (UniProt O60674); conditions: dose 100.0 nM
# Aurora kinase B = Aurora kinase B (Homo sapiens, UniProt Q96GD4); test: Inhibition of AURKB (unknown origin)
# [24] = target: T1, Macrophage colony-stimulating factor 1 receptor (Homo sapiens, UniProt P07333); conditions: dose 100.0 nM
# [25] = target: Inhibitor of nuclear factor kappa-B kinase subunit beta (Homo sapiens, UniProt O14920); test: Inhibition of IKBKB (unknown origin)
# [26] = target: Serine/threonine-protein kinase D1 (Homo sapiens, UniProt Q15139); test: Inhibition of PRKD1 (unknown origin)
# [27] = target: T1, Macrophage colony-stimulating factor 1 receptor; test: Inhibition of CSF1R (unknown origin)
# [28] = target: Serine/threonine-protein kinase 26 (Homo sapiens, UniProt Q9P289); conditions: dose 100.0 nM
# K562 = test: Antiproliferative activity against human K562 cells measured after 72 hrs by Alamar blue staining based analysis; assay type: functional, cell-based; conditions: K562, 72 h
# How it was run: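 Cells were exposed for 72 h at 37 °C under 5% CO2 to compound made up as DMSO stock and diluted in culture medium. Proliferation was then read by Alamar Blue.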
# [29] = target: Ribosomal protein S6 kinase alpha-3 (Homo sapiens, UniProt P51812); test: Inhibition of RPS6KA3 (unknown origin)
# [30] = target: Cyclin-dependent kinase 5/CDK5 activator 1 (Homo sapiens, UniProt Q00535); test: Inhibition of CDK5/p35 (unknown origin); assay type: protein-complex assay
# [31] = target: Tyrosine-protein kinase receptor TYRO3 (Homo sapiens, UniProt Q06418); test: Inhibition of TYRO3 (unknown origin)
# [32] = target: Myosin light chain kinase 2, skeletal/cardiac muscle (Homo sapiens, UniProt Q9H1R3); conditions: dose 100.0 nM
# [33] = target: Beta-adrenergic receptor kinase 1 (Homo sapiens, UniProt P25098); test: Inhibition of ADRBK1 (unknown origin)
# [34] = target: G protein-coupled receptor kinase 4 (Homo sapiens, UniProt P32298); test: Inhibition of GRK4 (unknown origin)
# [35] = target: Fibroblast growth factor receptor 3 (Homo sapiens, UniProt P22607); test: Inhibition of FGFR3 (unknown origin)
# [36] = target: Tyrosine-protein kinase SYK (Homo sapiens, UniProt P43405); conditions: dose 100.0 nM
# [37] = target: Cyclin-dependent kinase 1/cyclin B1 (Homo sapiens, UniProt P06493); test: Inhibition of CDK1/cyclin B (unknown origin); assay type: protein-complex assay
# [38] = target: G protein-coupled receptor kinase 3 (Homo sapiens, UniProt P35626); test: Inhibition of ADRBK2 (unknown origin)
# T1 sequence (P07333 whole entry): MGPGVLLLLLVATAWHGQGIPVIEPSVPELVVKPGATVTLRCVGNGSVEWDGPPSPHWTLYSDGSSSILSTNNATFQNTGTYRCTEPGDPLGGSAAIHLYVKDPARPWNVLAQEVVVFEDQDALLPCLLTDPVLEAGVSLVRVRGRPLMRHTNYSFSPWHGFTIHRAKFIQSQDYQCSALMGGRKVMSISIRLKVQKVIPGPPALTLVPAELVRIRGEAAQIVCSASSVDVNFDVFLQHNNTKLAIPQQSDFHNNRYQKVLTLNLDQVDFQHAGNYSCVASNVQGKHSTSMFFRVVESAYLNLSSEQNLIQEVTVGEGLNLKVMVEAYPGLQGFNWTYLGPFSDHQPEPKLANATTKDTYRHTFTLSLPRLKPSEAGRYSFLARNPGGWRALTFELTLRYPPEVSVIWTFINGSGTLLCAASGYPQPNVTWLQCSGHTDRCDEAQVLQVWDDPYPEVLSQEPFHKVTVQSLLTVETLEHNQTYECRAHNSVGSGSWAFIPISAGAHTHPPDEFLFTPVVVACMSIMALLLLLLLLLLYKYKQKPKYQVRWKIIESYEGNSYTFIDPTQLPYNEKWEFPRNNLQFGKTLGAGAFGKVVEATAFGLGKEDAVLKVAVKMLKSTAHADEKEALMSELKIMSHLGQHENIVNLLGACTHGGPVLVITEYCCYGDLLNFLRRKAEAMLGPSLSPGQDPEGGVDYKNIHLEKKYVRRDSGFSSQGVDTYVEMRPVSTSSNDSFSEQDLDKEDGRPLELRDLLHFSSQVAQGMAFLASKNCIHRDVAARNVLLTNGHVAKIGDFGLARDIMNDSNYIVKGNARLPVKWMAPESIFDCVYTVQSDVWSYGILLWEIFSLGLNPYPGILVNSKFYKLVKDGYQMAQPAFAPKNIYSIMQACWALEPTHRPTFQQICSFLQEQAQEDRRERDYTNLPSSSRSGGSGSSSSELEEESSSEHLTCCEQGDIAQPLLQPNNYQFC
# Tyrosine-protein kinase Yes, sequence (P07947 whole entry): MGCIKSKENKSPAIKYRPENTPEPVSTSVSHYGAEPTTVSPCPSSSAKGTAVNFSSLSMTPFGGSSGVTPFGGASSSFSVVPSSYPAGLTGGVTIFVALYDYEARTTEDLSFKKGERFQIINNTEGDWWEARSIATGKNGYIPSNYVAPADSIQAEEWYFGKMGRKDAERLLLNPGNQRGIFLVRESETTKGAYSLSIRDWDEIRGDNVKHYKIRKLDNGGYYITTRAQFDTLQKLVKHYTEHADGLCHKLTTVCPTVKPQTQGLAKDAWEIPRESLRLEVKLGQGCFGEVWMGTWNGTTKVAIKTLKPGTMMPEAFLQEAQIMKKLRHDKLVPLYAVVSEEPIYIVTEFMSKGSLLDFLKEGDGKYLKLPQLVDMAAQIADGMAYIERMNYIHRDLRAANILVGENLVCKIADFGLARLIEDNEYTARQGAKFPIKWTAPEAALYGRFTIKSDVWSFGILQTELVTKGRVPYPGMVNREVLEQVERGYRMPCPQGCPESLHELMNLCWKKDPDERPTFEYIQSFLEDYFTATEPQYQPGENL
# Ribosomal protein S6 kinase alpha-3, sequence (P51812 whole entry): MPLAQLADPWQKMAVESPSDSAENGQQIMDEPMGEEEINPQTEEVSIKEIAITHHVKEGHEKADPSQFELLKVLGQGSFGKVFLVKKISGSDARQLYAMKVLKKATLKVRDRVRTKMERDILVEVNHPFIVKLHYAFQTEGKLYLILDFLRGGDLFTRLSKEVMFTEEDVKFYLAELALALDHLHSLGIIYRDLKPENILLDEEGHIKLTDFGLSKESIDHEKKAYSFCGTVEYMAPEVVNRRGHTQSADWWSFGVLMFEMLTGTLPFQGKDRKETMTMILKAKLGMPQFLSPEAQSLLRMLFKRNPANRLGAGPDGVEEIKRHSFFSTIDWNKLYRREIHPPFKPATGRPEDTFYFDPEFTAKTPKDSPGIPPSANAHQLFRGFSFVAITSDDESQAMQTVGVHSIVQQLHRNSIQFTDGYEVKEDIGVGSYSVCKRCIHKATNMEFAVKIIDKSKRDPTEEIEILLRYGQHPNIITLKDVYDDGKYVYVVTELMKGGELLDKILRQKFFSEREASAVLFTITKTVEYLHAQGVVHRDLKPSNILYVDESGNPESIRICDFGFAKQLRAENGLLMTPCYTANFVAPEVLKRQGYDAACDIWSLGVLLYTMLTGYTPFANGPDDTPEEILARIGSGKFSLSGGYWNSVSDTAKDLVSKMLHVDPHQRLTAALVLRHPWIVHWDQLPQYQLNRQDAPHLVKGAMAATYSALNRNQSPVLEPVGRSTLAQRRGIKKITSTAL
# Cyclin-dependent kinase 1/cyclin B1, sequence (P06493 whole entry): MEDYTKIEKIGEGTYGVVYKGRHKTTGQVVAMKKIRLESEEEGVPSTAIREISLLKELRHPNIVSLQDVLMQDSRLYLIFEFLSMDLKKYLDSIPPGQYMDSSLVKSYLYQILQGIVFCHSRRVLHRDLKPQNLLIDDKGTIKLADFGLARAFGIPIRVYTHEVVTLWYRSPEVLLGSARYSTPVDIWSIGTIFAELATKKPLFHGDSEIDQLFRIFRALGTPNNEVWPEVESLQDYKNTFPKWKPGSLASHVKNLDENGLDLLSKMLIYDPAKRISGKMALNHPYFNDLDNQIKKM
# Cyclin-dependent kinase 1/cyclin B1, sequence (P14635 whole entry, further chain): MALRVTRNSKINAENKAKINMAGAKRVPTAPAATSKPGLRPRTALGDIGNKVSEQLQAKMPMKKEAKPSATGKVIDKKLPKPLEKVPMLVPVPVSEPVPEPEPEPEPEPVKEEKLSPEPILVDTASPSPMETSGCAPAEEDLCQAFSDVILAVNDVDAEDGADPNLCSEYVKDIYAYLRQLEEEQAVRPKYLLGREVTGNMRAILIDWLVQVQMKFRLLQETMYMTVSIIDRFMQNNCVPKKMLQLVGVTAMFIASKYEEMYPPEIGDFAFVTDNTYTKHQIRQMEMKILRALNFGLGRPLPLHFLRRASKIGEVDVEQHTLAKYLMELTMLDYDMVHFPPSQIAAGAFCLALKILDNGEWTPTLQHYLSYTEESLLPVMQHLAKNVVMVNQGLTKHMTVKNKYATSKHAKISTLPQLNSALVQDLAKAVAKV
# Serine/threonine-protein kinase 26, sequence (Q9P289 2-416 limits assumed): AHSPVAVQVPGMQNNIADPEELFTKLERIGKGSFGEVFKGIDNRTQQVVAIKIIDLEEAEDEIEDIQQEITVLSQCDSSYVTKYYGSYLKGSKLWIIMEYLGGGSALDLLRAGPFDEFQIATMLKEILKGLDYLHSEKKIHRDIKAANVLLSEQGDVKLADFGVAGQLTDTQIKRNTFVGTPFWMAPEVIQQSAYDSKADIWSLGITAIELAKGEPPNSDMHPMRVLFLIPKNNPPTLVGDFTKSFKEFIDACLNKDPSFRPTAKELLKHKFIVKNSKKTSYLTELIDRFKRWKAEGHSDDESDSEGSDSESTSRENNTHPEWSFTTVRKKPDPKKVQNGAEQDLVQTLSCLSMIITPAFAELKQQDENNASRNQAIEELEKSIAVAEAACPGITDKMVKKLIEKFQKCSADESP
# Serine/threonine-protein kinase Sgk1 (Homo sapiens), sequence (O00141 whole entry): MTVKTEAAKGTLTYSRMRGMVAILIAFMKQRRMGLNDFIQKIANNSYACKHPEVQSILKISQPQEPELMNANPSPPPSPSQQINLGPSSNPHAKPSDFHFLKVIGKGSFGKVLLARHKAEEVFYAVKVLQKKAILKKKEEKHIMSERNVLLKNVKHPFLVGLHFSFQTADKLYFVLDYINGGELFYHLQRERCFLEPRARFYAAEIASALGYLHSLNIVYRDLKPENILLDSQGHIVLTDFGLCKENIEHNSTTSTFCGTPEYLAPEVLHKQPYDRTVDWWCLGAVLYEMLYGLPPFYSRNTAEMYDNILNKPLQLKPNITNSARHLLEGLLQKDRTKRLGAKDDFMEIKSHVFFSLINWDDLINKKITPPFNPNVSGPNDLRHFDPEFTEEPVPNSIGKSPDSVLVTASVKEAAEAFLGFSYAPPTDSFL
# Serine/threonine-protein kinase D1, sequence (Q15139 whole entry): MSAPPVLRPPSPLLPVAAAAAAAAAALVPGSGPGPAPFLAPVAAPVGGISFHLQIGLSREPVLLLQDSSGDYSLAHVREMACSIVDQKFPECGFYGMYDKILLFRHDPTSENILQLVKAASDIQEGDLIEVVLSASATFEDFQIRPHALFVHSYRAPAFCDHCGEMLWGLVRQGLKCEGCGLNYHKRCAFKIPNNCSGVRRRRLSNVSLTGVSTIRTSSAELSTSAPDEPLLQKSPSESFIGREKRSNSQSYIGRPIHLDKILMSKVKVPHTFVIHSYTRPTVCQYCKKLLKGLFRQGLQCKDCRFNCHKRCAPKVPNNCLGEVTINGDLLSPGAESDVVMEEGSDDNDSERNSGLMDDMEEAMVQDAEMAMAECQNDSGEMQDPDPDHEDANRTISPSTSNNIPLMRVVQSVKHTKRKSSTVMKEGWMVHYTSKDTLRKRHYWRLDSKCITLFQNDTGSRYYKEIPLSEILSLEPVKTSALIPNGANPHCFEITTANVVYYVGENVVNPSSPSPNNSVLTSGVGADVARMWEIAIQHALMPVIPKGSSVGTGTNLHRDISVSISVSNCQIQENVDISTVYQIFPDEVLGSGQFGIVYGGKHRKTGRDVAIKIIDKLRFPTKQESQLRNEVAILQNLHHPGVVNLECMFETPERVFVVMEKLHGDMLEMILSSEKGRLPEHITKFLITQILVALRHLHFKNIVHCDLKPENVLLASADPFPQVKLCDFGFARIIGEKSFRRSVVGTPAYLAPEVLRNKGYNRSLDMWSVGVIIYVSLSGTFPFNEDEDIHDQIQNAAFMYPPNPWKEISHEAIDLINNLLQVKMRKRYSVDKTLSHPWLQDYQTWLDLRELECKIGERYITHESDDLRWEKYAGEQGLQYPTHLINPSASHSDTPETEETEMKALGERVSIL
compound,measurement,setting,value
N#CCNC(=O)c1ccc(-c2ccnc(Nc3ccc(N4CCOCC4)cc3)n2)cc1 [MOMELOTINIB],inhibition,[1],< 50%
same,IC50,[2],> 1000 nM
same,IC50,[3],> 1000 nM
same,IC50,[4],> 1000 nM
same,inhibition,[5],< 50%
same,inhibition,[6],< 50%
same,IC50,BaF3,200 nM
same,inhibition,[7],< 50%
same,inhibition,[8],< 50%
same,inhibition,[9],< 50%
same,inhibition,[10],< 50%
same,IC50,[11],> 1000 nM
same,IC50,Ephrin type-A receptor 2,> 1000 nM
same,inhibition,[12],< 50%
same,IC50,[13],> 1000 nM
same,IC50,[14],> 1000 nM
same,IC50,[15],> 1000 nM
same,inhibition,[16],< 50%
same,inhibition,[17],< 50%
same,inhibition,[18],> 50%
same,IC50,[19],< 1000 nM
same,IC50,[20],< 1000 nM
same,IC50,[21],> 1000 nM
same,inhibition,[22],Dose-Dependent Effect
same,inhibition,[23],> 50%
same,IC50,Aurora kinase B,< 1000 nM
same,inhibition,[24],< 50%
same,IC50,[25],< 1000 nM
same,IC50,[26],< 100 nM
same,IC50,[27],< 1000 nM
same,inhibition,[28],< 50%
same,IC50,K562,58000 nM
same,IC50,[29],> 1000 nM
same,IC50,[30],< 1000 nM
same,IC50,[31],< 1000 nM
same,inhibition,[32],< 50%
same,IC50,[33],> 1000 nM
same,IC50,[34],< 1000 nM
same,IC50,[35],> 1000 nM
same,inhibition,[36],< 50%
same,IC50,[37],< 1000 nM
same,IC50,[38],> 1000 nM
